Test results reported in ChEMBL document CHEMBL2401613, “Benzofused hydroxamic acids: useful fragments for the preparation of histone deacetylase inhibitors. Part 1: hit identification” (Bioorg Med Chem Lett, 2013).
Converted amounts (≈) assume the structure as drawn.

Experiments:
[1] = target: T1, Histone deacetylase (Homo sapiens) (UniProt Q13547+O15379+Q9UBN7+Q92769+Q9UQL6+Q8WUI4+Q9BY41+Q96DB2+P56524+Q9UKV0+Q969S8); assay: Inhibition of HDAC (unknown origin) at 0.1 uM; assay type: protein assay
Procedure, shortened: (§1)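 HeLa nuclear extract HDAC incubated with an acetylated-lysine substrate and inhibitor. Deacetylated substrate mixed with developer gives a fluorophore, read at ex/em 335/460 nm. Two-point screen at 0.1 and 1.0 µM, expressed as % inhibition. Triplicate determinations, averaged.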

[2] = Aqueous solubility of the compound at pH 7.4; assay type: physicochemical
HCT-116 [3] = assay: Antitumor activity against human HCT116 cells xenografted in CD1 mouse assessed as reduction in tumor volume at 50 mg/kg, po; assay type: functional; design: scale not given: the % may be the effect or the level left
Procedure, shortened: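 Female CD1 nude (nu/nu) athymic mice were dosed orally at 50 and 100 mg/kg for 21 days, n = 4 per group. Vehicle control was 0.5% CMC at 10 mL/kg. Read-out was tumor volume inhibition (TVI).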

HCT-116 [4] = assay: Cytotoxicity against human HCT116 cells after 5 days by Alamar Blue assay; assay type: functional, cell-based; conditions: HCT-116, 120 h
Procedure, shortened: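 Colon cancer HCT-116 cells were seeded in complete medium, and inhibitors were added after 24 h at 0.1–100 µM in quadruplicate. After 5 days, Alamar Blue was added and plates were incubated a further 4 h. Fluorescence was read at ex 530/em 590 nm. IC50 is the concentration giving 50% inhibition of proliferation.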

[5] = target: T1, Histone deacetylase (Homo sapiens); assay: Inhibition of HDAC (unknown origin) at 1 uM; assay type: protein assay; procedure, shortened: as §1
Histone deacetylase = assay: Inhibition of HDAC in human HeLa cells assessed as deacetylation of substrate by fluorescence plate reader analysis; assay type: cell-based
Procedure, shortened: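 Enzyme source: HeLa cell nuclear extract (partially purified HDAC). Extract incubated with an acetylated-lysine substrate in the presence of inhibitor; a developer then releases a fluorophore from the deacetylated substrate, read at ex/em 335/460 nm. IC50 is the concentration giving 50% inhibition of enzymatic activity, from triplicate runs averaged. SAHA and LAQ-xx were positive controls.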

| SMILES | inhibition [1] [%] | solubility [2] [µg/mL] | inhibition [5] [%] | IC50 (Histone deacetylase) [µM] | Activity (HCT-116 [3]) [%] | IC50 (HCT-116 [4]) [nM] |
| --- | --- | --- | --- | --- | --- | --- |
| O=C(NO)c1cc2ccc(CSc3ccc(F)cc3)cc2s1 | < 20 |  | 24 |  |  |  |
| CN(C(=O)CCc1ccccc1)c1ccc2cc(C(=O)NO)sc2c1 | 21 | 4 (≈ 11.3 µM) | 63 |  |  |  |
| CN(C)c1ccc(CC(=O)Nc2ccc3cc(C(=O)NO)sc3c2)cc1 | 57 |  | 82 |  |  | 500 |
| O=C(NO)c1cc2ccc(COc3ccc(F)cc3)cc2s1 | < 20 |  | 31 |  |  |  |
| O=C(Cc1cccnc1)Nc1ccc2cc(C(=O)NO)sc2c1 | 62 | 4 (≈ 12.2 µM) | 83 |  |  | 3000 |
| O=C(Cc1cccnc1)Nc1ccc2sc(C(=O)NO)cc2c1 | 49 | 4 (≈ 12.2 µM) |  |  |  | 17000 |
| N#Cc1cc2ccc(NC(=O)[C@H](N)c3ccccc3)cc2s1 | < 20 |  | < 20 |  |  |  |
| N[C@@H](CCc1ccccc1)C(=O)Nc1ccc2cc(C(=O)NO)sc2c1 | 71 |  | 85 |  |  | 3400 |
| O=C(NO)c1cc2ccc(CN3CCc4ccccc4C3)cc2s1 | 53 |  | 83 |  |  | 1300 |
| O=C(Cc1ccsc1)Nc1ccc2cc(C(=O)NO)sc2c1 | 73 |  | 87 |  |  | 110 |
| O=C(Cc1ccc2c(c1)OCO2)Nc1ccc2cc(C(=O)NO)sc2c1 | 55 |  | 78 |  |  |  |
| O=C(NO)c1cc2ccc(COc3cccc(F)c3)cc2s1 | 23 |  | 68 |  |  |  |
| O=C(Cc1ncc[nH]1)Nc1ccc2cc(C(=O)NO)sc2c1 | 24 |  | 78 |  |  |  |
| O=C(Cc1ccncc1)Nc1ccc2cc(C(=O)NO)sc2c1 | 66 | 4 (≈ 12.2 µM) | 84 |  |  | 1800 |
| O=C(Cc1ccncc1)Nc1ccc2sc(C(=O)NO)cc2c1 | 49 | 4 (≈ 12.2 µM) | 78 |  |  | 8600 |
| O=C(NCc1ccc2cc(C(=O)NO)sc2c1)c1cccnc1 | 72 |  | 84 |  |  | 730 |
| COc1ccc(CC(=O)Nc2ccc3cc(C(=O)NO)sc3c2)cc1 | 75 |  | 84 |  |  | 490 |
| N[C@H](CCc1ccccc1)C(=O)Nc1ccc2cc(C(=O)NO)sc2c1 | 44 |  | 78 |  |  | 320 |
| COc1ccccc1CC(=O)Nc1ccc2cc(C(=O)NO)sc2c1 | 54 |  | 81 |  |  | 550 |
| CN(C)CCCC(=O)Nc1ccc2cc(C(=O)NO)sc2c1 | 50 | 1310 (≈ 4080 µM) | 79 |  |  | 2400 |
| O=C(NO)c1cc2ccc(CN(CCO)C(=O)Nc3ccccc3)cc2s1 | 77 |  | 91 |  |  | 1400 |
| O=C(NO)c1cc2ccc(CN(CCO)Cc3ccccc3)cc2s1 | 52 |  | 80 |  |  | 830 |
| COc1cccc(CC(=O)Nc2ccc3cc(C(=O)NO)sc3c2)c1 | 65 |  | 83 |  |  | 600 |
| Cc1ccc2cc(C(=O)NO)sc2c1F |  |  |  | 0.458 |  |  |
| N[C@H](Cc1ccccc1)C(=O)Nc1ccc2cc(C(=O)NO)sc2c1 | 41 |  | 77 |  |  | 340 |
| O=C(Cc1ccccn1)Nc1ccc2cc(C(=O)NO)sc2c1 | 59 | 4 (≈ 12.2 µM) | 78 |  |  | 480 |
| O=C(NCc1ccc2cc(C(=O)NO)sc2c1)c1ccco1 | 89 |  | 92 |  |  | 70 |
| N[C@@H](Cc1ccccc1)C(=O)Nc1ccc2cc(C(=O)NO)sc2c1 | 54 |  | 81 |  |  | 5000 |

More lines, main results first:

| inhibition [1] [%] | solubility [2] [µg/mL] | inhibition [5] [%] | IC50 (Histone deacetylase) [µM] | SMILES | Activity (HCT-116 [3]) [%] | IC50 (HCT-116 [4]) [nM] |
| --- | --- | --- | --- | --- | --- | --- |
| 71 | 4 (≈ 12.3 µM) | 85 |  | O=C(Cc1ccccc1)Nc1ccc2cc(C(=O)NO)sc2c1 | 26 | 100 |
|  |  |  | 76.13 | O=C(NO)c1csc2ccccc12 |  |  |
| 39 | 4 (≈ 12.2 µM) | 74 |  | O=C(Cc1ccccn1)Nc1ccc2sc(C(=O)NO)cc2c1 |  |  |
|  |  |  | 3.79 | COc1cccc2sc(C(=O)NO)cc12 |  |  |
| 28 | 4 (≈ 11.8 µM) | 69 |  | O=C(CCc1ccccc1)Nc1ccc2sc(C(=O)NO)cc2c1 |  |  |
|  |  |  | 2.17 | O=C(NO)c1cc2ccccc2s1 |  |  |
| 48 | 4 (≈ 12.3 µM) | 82 |  | O=C(Cc1ccccc1)Nc1ccc2sc(C(=O)NO)cc2c1 |  | 1300 |
| 42 | 4 (≈ 11.8 µM) | 76 |  | O=C(CCc1ccccc1)Nc1ccc2cc(C(=O)NO)sc2c1 |  | 2600 |
| 28 | 4 (≈ 13.4 µM) | 68 |  | O=C(NO)c1cc2cc(NCc3ccccc3)ccc2s1 |  |  |
| 69 |  | 85 |  | N[C@H](C(=O)Nc1ccc2cc(C(=O)NO)sc2c1)c1ccccc1 |  | 770 |
| 27 | 4 (≈ 11.3 µM) | 67 |  | CN(C(=O)CCc1ccccc1)c1ccc2sc(C(=O)NO)cc2c1 |  |  |
|  |  |  | 11.63 | O=C(NO)c1cc2c(Cl)cccc2s1 |  |  |
|  |  |  | 2.91 | O=C(NO)c1cc2cccc(Cl)c2s1 |  |  |
| 60 |  | 88 |  | O=C(Cc1ccccc1)NCc1ccc2cc(C(=O)NO)sc2c1 |  | 1200 |
| 58 | 4 (≈ 13.4 µM) | 79 |  | O=C(NO)c1cc2ccc(NCc3ccccc3)cc2s1 |  | 1300 |
| 22 |  | 58 |  | O=C(NO)c1cc2ccc(COc3ccccc3F)cc2s1 |  |  |
| 53 |  | 76 |  | O=C(NO)c1cc2ccc(CN(CCO)c3ccccc3)cc2s1 |  | 1700 |
| 70 |  | 85 |  | N[C@@H](C(=O)Nc1ccc2cc(C(=O)NO)sc2c1)c1ccccc1 |  | 500 |
|  |  |  | 1.35 | COc1cc2cc(C(=O)NO)sc2cc1C |  |  |
| 93 |  | 87 |  | O=C(NCc1ccc2cc(C(=O)NO)sc2c1)c1ccccc1 |  | 250 |
|  |  |  | 1.76 | Cc1ccc2cc(C(=O)NO)sc2c1 |  |  |
|  |  |  | 0.557 | O=C(NO)c1cc2sccc2s1 |  |  |
|  |  |  | 0.989 | Cc1cc2sc(C(=O)NO)cc2cc1O |  |  |
| 32 | 4 (≈ 12.8 µM) | 73 |  | O=C(NO)c1cc2ccc(NCCc3ccccc3)cc2s1 |  |  |
|  |  |  | 1.08 | O=C(NO)c1cc2ccsc2s1 |  |  |
|  |  |  | 9.19 | O=C(NO)c1cc2cccc(C(F)(F)F)c2s1 |  |  |
| 28 | 4 (≈ 12.8 µM) | 61 |  | O=C(NO)c1cc2cc(NCCc3ccccc3)ccc2s1 |  |  |
